Results: ChEMBL document CHEMBL3877308, “Design, synthesis and in vitro biological evaluation of oligopeptides targeting E. coli type I signal peptidase (LepB)” (Bioorg Med Chem, 2017)
≈ marks a conversion by molar mass, not a printed value.

Experiments:
[1] = biological target: Signal peptidase I (Escherichia coli K-12) (UniProt P00803); assay: (§1) Inhibition of full length Escherichia coli His6-tagged LepB expressed in Escherichia coli C43(DE3) assessed as residual activity at 1.25 uM using dabcyl-VEVGGTATAGAFSRPGLE-(EDANS) as substrate preincubated for 10 mins followed by substrate addition measured for 2 hrs by FRET assay relative to control
Signal peptidase I (Escherichia coli K-12), sequence (P00803 whole entry): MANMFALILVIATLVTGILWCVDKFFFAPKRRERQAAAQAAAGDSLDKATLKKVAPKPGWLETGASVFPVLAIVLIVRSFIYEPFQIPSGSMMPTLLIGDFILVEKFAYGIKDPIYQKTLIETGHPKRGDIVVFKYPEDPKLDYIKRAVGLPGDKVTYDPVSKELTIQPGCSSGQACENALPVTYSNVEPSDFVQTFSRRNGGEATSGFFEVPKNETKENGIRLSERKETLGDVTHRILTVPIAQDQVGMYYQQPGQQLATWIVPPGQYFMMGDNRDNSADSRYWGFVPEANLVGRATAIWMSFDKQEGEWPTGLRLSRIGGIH
Procedure, shortened: (§2)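 Enzyme came from the membrane fraction, extracted with 1% reduced Triton X-100 and purified by metal-chelation chromatography in 0.5% detergent. FRET pair was dabcyl acceptor and EDANS donor. EcLepB (final about 50 nM) was pre-incubated with compound 10 min at 22 °C. Reaction was then run with 8 µM substrate, following the linear fluorescence increase at 22 °C for 2 h.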

Pseudomonas aeruginosa [2] = assay: Antibacterial activity against wild type Pseudomonas aeruginosa PAO1 after 16 to 20 hrs by broth microdilution assay; format: functional
Procedure, shortened: (§3)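 MIC by broth microdilution in cation-adjusted Mueller-Hinton II medium, following EUCAST and CLSI guidelines; panel of Gram-negative strains plus S. aureus ATCC 29213.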

Escherichia coli [3] = assay: Antibacterial activity against wild type Escherichia coli ATCC 25922 after 16 to 20 hrs by broth microdilution assay; format: functional; procedure, shortened: as §3
Pseudomonas aeruginosa [4] = assay: Antibacterial activity against wild type Pseudomonas aeruginosa PAO750 harboring efflux defective mutant after 16 to 20 hrs by broth microdilution assay; format: functional
Procedure, shortened: (§4)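 Broth microdilution MIC in cation-adjusted Mueller-Hinton II medium, following EUCAST and CLSI guidelines; tested on a panel of Gram-negative strains plus S. aureus ATCC 29213 (wild-type).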

[5] = Hemolytic activity against human RBC at 100 uM after 45 mins by spectrophotometric method relative to control; format: ADME, cell-based, Erythrocyte; conditions: red blood cells (RBC), read-out: Activity
Procedure, shortened: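 Hemolysis was tested using red blood cells from heparinized human blood.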

[6] = biological target: Signal peptidase I (Escherichia coli K-12) (UniProt P00803); assay: as §1, with “0.039” for “1.25”; procedure, shortened: as §2
[7] = biological target: Signal peptidase I (Escherichia coli K-12) (UniProt P00803); assay: as §1, with “0.078” for “1.25”; procedure, shortened: as §2
Signal peptidase I = Signal peptidase I (Escherichia coli K-12, UniProt P00803); assay: Inhibition of full length Escherichia coli His6-tagged LepB expressed in Escherichia coli C43(DE3) using dabcyl-VEVGGTATAGAFSRPGLE-(EDANS) as substrate preincubated for 10 mins followed by substrate addition measured for 2 hrs by FRET assay
Signal peptidase I, sequence (P00803 whole entry): as above
Procedure, shortened: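 Enzyme extracted from the membrane fraction with 1% reduced Triton X-100 and purified by metal-chelation chromatography in 0.5% detergent. Enzyme (final ~50 nM) was pre-incubated with compound for 10 min at 22 °C. The linear rise in EDANS donor fluorescence (dabcyl acceptor) was then followed at 22 °C for 2 h. IC50 came from non-linear regression of sigmoidal rate-versus-concentration curves.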

Escherichia coli [8] = assay: Antibacterial activity against Escherichia coli D22 harboring lpxC mutant after 16 to 20 hrs by broth microdilution assay; format: functional; procedure, shortened: as §4
Acinetobacter baumannii = assay: Antibacterial activity against wild type Acinetobacter baumannii ATCC 19606 after 16 to 20 hrs by broth microdilution assay; format: functional; procedure, shortened: as §3
Escherichia coli [9] = assay: Antibacterial activity against Escherichia coli CH3130 harboring tolC deletion mutant after 16 to 20 hrs by broth microdilution assay; format: functional; procedure, shortened: as §4
[10] = biological target: Signal peptidase I (Escherichia coli K-12) (UniProt P00803); assay: as §1, with “0.01” for “1.25”; procedure, shortened: as §2
[11] = biological target: Signal peptidase I (Escherichia coli K-12) (UniProt P00803); assay: Inhibition of full length Escherichia coli His6-tagged LepB expressed in Escherichia coli C43(DE3) assessed as residual activity at 5 uM using dabcyl-VEVGGTATAGAFSRPGLE-(EDANS) as substrate preincubated for 10 mins followed by substrate addition measured for 2 hrs by FRET assay relative to control; procedure, shortened: as §2
[12] = biological target: Signal peptidase I (Escherichia coli K-12) (UniProt P00803); assay: as §1, with “0.156” for “1.25”; procedure, shortened: as §2
[13] = biological target: Signal peptidase I (Escherichia coli K-12) (UniProt P00803); assay: as §1, with “0.625” for “1.25”; procedure, shortened: as §2
[14] = biological target: Signal peptidase I (Escherichia coli K-12) (UniProt P00803); assay: (§5) Inhibition of full length Escherichia coli His6-tagged LepB expressed in Escherichia coli C43(DE3) assessed as residual activity at 10 uM using dabcyl-VEVGGTATAGAFSRPGLE-(EDANS) as substrate preincubated for 10 mins followed by substrate addition measured for 2 hrs by FRET assay relative to control; procedure, shortened: as §2
[15] = biological target: Signal peptidase I (Escherichia coli K-12) (UniProt P00803); assay: as §5, with “at 0.313” for “at 10”; procedure, shortened: as §2
[16] = Cytotoxicity against human HepG2 cells assessed as reduction in cell viability after 72 hrs by fluorescein diacetate dye based fluorometric microculture assay; format: toxicity
Procedure, shortened: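 FMCA on HepG2 cells read at 72 h. Survival index (%) is fluorescence in test wells as percent of control cultures, with blank values subtracted. IC50 was obtained by non-linear regression of log concentration-effect curves.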

Staphylococcus aureus = assay: Antibacterial activity against wild type Staphylococcus aureus ATCC 29213 after 16 to 20 hrs by broth microdilution assay; format: functional; procedure, shortened: as §3
[17] = biological target: Signal peptidase I (Escherichia coli K-12) (UniProt P00803); assay: as §5, with “at 0.002” for “at 10”; procedure, shortened: as §2
[18] = biological target: Signal peptidase I (Escherichia coli K-12) (UniProt P00803); assay: Inhibition of full length Escherichia coli His6-tagged LepB expressed in Escherichia coli C43(DE3) assessed as residual activity at 2.5 uM using dabcyl-VEVGGTATAGAFSRPGLE-(EDANS) as substrate preincubated for 10 mins followed by substrate addition measured for 2 hrs by FRET assay relative to control; procedure, shortened: as §2
Klebsiella pneumoniae = assay: Antibacterial activity against wild type Klebsiella pneumoniae […] after 16 to 20 hrs by broth microdilution assay; format: functional; procedure, shortened: as §3
[19] = biological target: Signal peptidase I (Escherichia coli K-12) (UniProt P00803); assay: Inhibition of full length Escherichia coli His6-tagged LepB expressed in Escherichia coli C43(DE3) at 100 uM using dabcyl-VEVGGTATAGAFSRPGLE-(EDANS) as substrate preincubated for 10 mins followed by substrate addition measured for 2 hrs by FRET assay relative to control; procedure, shortened: as §2
[20] = biological target: Signal peptidase I (Escherichia coli K-12) (UniProt P00803); assay: as §5, with “at 0.001” for “at 10”; procedure, shortened: as §2
[21] = biological target: Signal peptidase I (Escherichia coli K-12) (UniProt P00803); assay: as §5, with “at 0.0005” for “at 10”; procedure, shortened: as §2
[22] = biological target: Signal peptidase I (Escherichia coli K-12) (UniProt P00803); assay: as §5, with “at 0.02” for “at 10”; procedure, shortened: as §2

CCCCc1ccc(-c2ccc(C(=O)N[C@@H](CCN)C(=O)N[C@H](C(=O)N[C@@H](C)C(=O)N[C@@H](CCCCN)C(=O)N[C@@H](C)B3O[C@@H]4C[C@@H]5C[C@@H](C5(C)C)[C@]4(C)O3)[C@H](C)O)cc2)cc1
Activity [1]: 0.522% | MIC (Pseudomonas aeruginosa [2]): 32 µg/mL (≈ 37.2 µM) | MIC (Escherichia coli [3]): 8 µg/mL (≈ 9.3 µM) | MIC (Pseudomonas aeruginosa [4]): 8 µg/mL (≈ 9.3 µM) | hemolysis at 0.75 h, 100 µM [5]: 12.8% | Activity [6]: 80.2% | Activity [7]: 72.7% | IC50 (Signal peptidase I): 0.11 µM | MIC (Escherichia coli [8]): 1 µg/mL (≈ 1.16 µM) | MIC (Acinetobacter baumannii): 32 µg/mL (≈ 37.2 µM) | MIC (Escherichia coli [9]): 4 µg/mL (≈ 4.65 µM) | Activity [10]: 86.8% | Activity [11]: 0.501% | Activity [12]: 25.3% | Activity [13]: 6.98% | Activity [14]: -0.117% | Activity [15]: 18.9% | IC50 at 72 h [16]: 12.5 µM | MIC (Staphylococcus aureus): < 0.125 µg/mL | Activity [17]: 98.2% | Activity [18]: 3.33% | MIC (Klebsiella pneumoniae): 2 µg/mL (≈ 2.33 µM)

CC(=O)N[C@@H](C)C(=O)N[C@@H](CC(N)=O)C(=O)N[C@@H](C)C(=O)C(=O)NC(C)(C)C
inhibition [19]: 13.3%

CC(=O)N[C@@H](C)B1O[C@@H]2C[C@@H]3C[C@@H](C3(C)C)[C@]2(C)O1
inhibition [19]: 18%

CCCCCCCCCC(=O)N1CCC[C@H]1C(=O)N[C@H](C(=O)N[C@@H](C)C(=O)N[C@@H](CC(N)=O)C(=O)N[C@@H](C)C(=O)C(=O)NCc1cccc2ccccc12)[C@H](C)O
inhibition [19]: 14.4%

CCCCCCc1ccc(-c2ccc(C(=O)N3CC(CN)C[C@H]3C(=O)N[C@H](C(=O)N[C@@H](C)C(=O)N[C@@H](CC(N)=O)C(=O)N[C@@H](C)B3O[C@@H]4C[C@@H]5C[C@@H](C5(C)C)[C@]4(C)O3)[C@H](C)O)cc2)cc1 (stereo partly specified)
Activity [1]: 0.881% | MIC (Pseudomonas aeruginosa [2]): 64 µg/mL (≈ 71.1 µM) | MIC (Escherichia coli [3]): 32 µg/mL (≈ 35.6 µM) | MIC (Pseudomonas aeruginosa [4]): 8 µg/mL (≈ 8.89 µM) | Activity [20]: 89.7% | hemolysis at 0.75 h, 100 µM [5]: 5.7% | IC50 (Signal peptidase I): 0.018 µM | MIC (Escherichia coli [8]): 1 µg/mL (≈ 1.11 µM) | MIC (Acinetobacter baumannii): 32 µg/mL (≈ 35.6 µM) | MIC (Escherichia coli [9]): 4 µg/mL (≈ 4.44 µM) | Activity [21]: 99.3% | inhibition [19]: > 50% | Activity [10]: 81.6% | Activity [22]: 37.6% | Activity [11]: 4.04% | Activity [12]: 6.31% | Activity [13]: 5.53% | Activity [14]: 3.93% | IC50 at 72 h [16]: 18.6 µM | MIC (Staphylococcus aureus): 0.5 µg/mL (≈ 0.556 µM) | Activity [17]: 88.8% | Activity [18]: 0.353% | MIC (Klebsiella pneumoniae): 16 µg/mL (≈ 17.8 µM)

CC(=O)N[C@@H](C)C(=O)N[C@@H](CC(N)=O)C(=O)N[C@@H](C)C(=O)C(=O)NCc1cccc2ccccc12
inhibition [19]: 26.6%

CNC(=O)[C@@H]1CCCN1C(=O)[C@H](C)NC(=O)[C@H](CC(N)=O)NC(=O)[C@H](C)NC(=O)[C@@H](NC(=O)[C@@H]1CCCN1C(C)=O)[C@H](C)O
inhibition [19]: 35.8%

CC(=O)N1CCC[C@H]1C(=O)N[C@H](C(=O)N[C@@H](C)C(=O)N[C@@H](CC(N)=O)C(=O)N[C@@H](C)C(=O)C(=O)NCc1cccc2ccccc12)[C@H](C)O
inhibition [19]: 32.3%
